From ChEMBL document CHEMBL1155130, “Selective angiotensin II AT2 receptor agonists: Benzamide structure-activity relationships” (Bioorg Med Chem, 2008)
Activity calls are given as the source filed them. The calls are words filed in the database; no cut-off is given here.

What was measured:
[1] = molecular target: T1, Type-1 angiotensin II receptor A (Rattus norvegicus, UniProt P25095); test: Displacement of [125]Ang2 from AT1 receptor in rat liver membrane; assay type: cell membranes
T1 sequence (P25095 whole entry): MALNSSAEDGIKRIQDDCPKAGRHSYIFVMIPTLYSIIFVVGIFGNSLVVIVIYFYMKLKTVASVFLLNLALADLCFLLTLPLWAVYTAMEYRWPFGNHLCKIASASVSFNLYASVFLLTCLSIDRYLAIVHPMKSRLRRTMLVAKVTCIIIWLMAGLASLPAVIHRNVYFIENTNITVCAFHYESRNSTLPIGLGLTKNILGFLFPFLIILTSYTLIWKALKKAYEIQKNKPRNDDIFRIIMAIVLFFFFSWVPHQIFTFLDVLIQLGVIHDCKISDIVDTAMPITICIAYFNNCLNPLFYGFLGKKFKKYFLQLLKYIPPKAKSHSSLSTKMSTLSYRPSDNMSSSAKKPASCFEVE
Summary of the method: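 Rat liver membranes (5 mg original tissue per tube) incubated with [125I]Ang II (80,000–85,000 cpm, 0.03 nM) and varying test concentrations in 50 mM Tris–HCl pH 7.4, 100 mM NaCl, 10 mM MgCl2, 1 mM EDTA, 0.025% bacitracin, 0.2% BSA; 25 °C, 2 h. GF/B filtration, gamma counting; one-site fit; triplicate.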

[2] = molecular target: AT2 receptor (Sus scrofa, UniProt A0A4X1W622); test: Displacement of [125]Ang2 from AT2 receptor in pig uterus membrane; assay type: cell membranes
[3] = test system: NG108-15; test: Effect on cellular morphology of mouse rat hybrid NG108-15 cells assessed as induction of neurite outgrowth; assay type: functional, cell-based
Summary of the method: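 NG108-15 cells (passage 18–28) grown in DMEM/10% FBS/HAT/gentamycin, 37 °C, 7% CO2. Plated at 3.6 × 10^4 cells per 35 mm dish, dosed daily for 3 days starting 24 h after plating, ± AT2 antagonist PD 123,319 added 30 min before. Phase-contrast micrographs on day 4. Cells with a neurite longer than one cell body counted as % of total (≥290 cells). Three independent experiments, duplicates, mean ± SEM.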

Molecule `CCCCOC(=O)NS(=O)(=O)c1sc(CC(C)C)cc1-c1ccc(C(=O)N2CCOCC2)cc1` has a Ki [1] greater than 10000 nM and a Ki [2] of 348 nM.
`CCCCOC(=O)NS(=O)(=O)c1sc(CC(C)C)cc1-c1ccc(CC(=O)N(C)C)cc1` gave a Ki [1] greater than 10000 nM and a Ki [2] of 7 nM.
`CCCCOC(=O)NS(=O)(=O)c1cc(Cc2ccccc2)ccc1-c1ccc(C(=O)N(CC)CC)cc1` showed a Ki [1] greater than 10000 nM and a Ki [2] of 300 nM.
With `CCCCOC(=O)NS(=O)(=O)c1sc(CC(C)C)cc1-c1ccc(C(=O)N(C)C)cc1` the Ki [1] was greater than 10000 nM and the Ki [2] was 36.9 nM.
Work on `CCCCOC(=O)NS(=O)(=O)c1sc(CC(C)C)cc1-c1ccc(C(=O)NC(C)C)cc1` yielded a Ki [1] greater than 10000 nM and a Ki [2] of 2.6 nM.
Work on `CCCCOC(=O)NS(=O)(=O)c1sc(CC(C)C)cc1-c1ccc(C(=O)N(C)Cc2ccccc2)cc1` yielded a Ki [1] greater than 10000 nM and a Ki [2] of 31.5 nM.
`CCCCOC(=O)NS(=O)(=O)c1ccc(CC(C)C)cc1-c1ccc(C(=O)N(CC)CC)cc1` was tested, and the Ki [1] was greater than 10000 nM and the Ki [2] was 144 nM.
Molecule `CCCCOC(=O)NS(=O)(=O)c1ccc(CC(C)C)cc1-c1ccc(Cn2c(CC)nc3c(C)cc(C)nc32)cc1` has a Ki [1] of 2.1 nM and a Ki [2] of 0.7 nM.
`CCCCOC(=O)NS(=O)(=O)c1sc(CC(C)C)cc1-c1ccc(Cn2ccnc2)cc1` [BULOXIBUTID] gave a Ki [1] greater than 10000 nM.
For `CCCCOC(=O)NS(=O)(=O)c1sc(CC(C)C)cc1-c1ccc(C(=O)N2CCCC2)cc1`, the Ki [1] was greater than 10000 nM and the Ki [2] was 6.4 nM.
`CCCCOC(=O)NS(=O)(=O)c1ccc(-c2ccccc2)cc1-c1ccc(C(=O)N(CC)CC)cc1` was tested, and the Ki [1] was greater than 10000 nM, the Activity [3] was “Active” and the Ki [2] was 52 nM.
`CCCCOC(=O)NS(=O)(=O)c1sc(CC(C)C)cc1-c1ccc(C(=O)NC2CCCCC2)cc1` showed a Ki [1] greater than 10000 nM and a Ki [2] of 6.4 nM.
With `CCCCOC(=O)NS(=O)(=O)c1ccccc1-c1ccc(C(=O)N(CC)CC)cc1` the Ki [1] was greater than 10000 nM and the Ki [2] was 402 nM.
With `CCCCOC(=O)NS(=O)(=O)c1sc(CC(C)C)cc1-c1ccc(C(=O)N(CC)CC)cc1` the Ki [1] was greater than 10000 nM, the Activity [3] was “Active” and the Ki [2] was 3 nM.
In the case of `CCCCOC(=O)NS(=O)(=O)c1ccc(Cc2ccccc2)cc1-c1ccc(C(=O)N(CC)CC)cc1`, the Ki [1] is reported as greater than 10000 nM and the Ki [2] is reported as 162 nM.
`CCCCOC(=O)NS(=O)(=O)c1sc(CC(C)C)cc1-c1ccc(C(=O)N2CCCCC2)cc1` showed a Ki [1] greater than 10000 nM and a Ki [2] of 3.2 nM.
For `CCCCOC(=O)NS(=O)(=O)c1sc(CC(C)C)cc1-c1ccc(C(=O)Nc2nccs2)cc1`, the Ki [1] was greater than 10000 nM and the Ki [2] was 10.9 nM.
With `CCCCOC(=O)NS(=O)(=O)c1sc(CC(C)C)cc1-c1ccc(C(=O)NC2CC2)cc1` the Ki [1] was greater than 10000 nM and the Ki [2] was 10.5 nM.
Work on `CCCCOC(=O)NS(=O)(=O)c1cc(CC(C)C)ccc1-c1ccc(C(=O)N(CC)CC)cc1` yielded a Ki [1] greater than 10000 nM and a Ki [2] of 122 nM.
In the case of `CCCCOC(=O)NS(=O)(=O)c1ccc(Oc2ccccc2)cc1-c1ccc(C(=O)N(CC)CC)cc1`, the Ki [1] is reported as greater than 10000 nM and the Ki [2] is reported as 91.7 nM.
In the case of `CCCCOC(=O)NS(=O)(=O)c1sc(CC(C)C)cc1-c1ccc(C(=O)NCc2ccccc2)cc1`, the Ki [1] is reported as greater than 10000 nM, the Activity [3] is reported as “Active” and the Ki [2] is reported as 1 nM.
`CCCCOC(=O)NS(=O)(=O)c1sc(CC(C)C)cc1-c1ccc(Cn2c(CC)nc3c(C)cc(C)nc32)cc1` was tested, and the Ki [1] was 1.1 nM and the Ki [2] was 2 nM.
For `CCCCOC(=O)NS(=O)(=O)c1sc(CC(C)C)cc1-c1ccc(C(N)=O)cc1`, the Ki [1] was greater than 10000 nM and the Ki [2] was 106 nM.
`CCCCOC(=O)NS(=O)(=O)c1ccc(CC(C)C)cc1-c1ccc(Cn2ccnc2)cc1` was tested, and the Ki [1] was greater than 10000 nM.
With `CCCCOC(=O)NS(=O)(=O)c1sc(CC(C)C)cc1-c1ccc(CN(C)C(C)=O)cc1` the Ki [1] was greater than 10000 nM and the Ki [2] was 8.8 nM.
